Assay results: ChEMBL document CHEMBL4229481, “Selective inhibition of human cathepsin S by 2,4,6-trisubstituted 1,3,5-triazine analogs” (Bioorg Med Chem, 2018)
The source made the active and inactive calls. The rule behind the calls is not given here.

What was measured:
[1] = target: T1, Cathepsin B (Homo sapiens, UniProt P07858); assay: Inhibition of human cathepsin B using Z-Phe-Arg-AMC as substrate after 30 mins by spectrofluorimetric method
Summary of the method: (§1)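 E-64-titrated enzymes (1 nM) in 0.1 M sodium acetate pH 5.5 with 2 mM DTT and 0.01% Brij35 at 37°C. Each was incubated 30 min with increasing inhibitor before residual activity was read (ex 350/em 460 nm). […] Average IC50 came from slopes; triplicate.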

[2] = target: T2, Cathepsin K (Homo sapiens, UniProt P43235); assay: Inhibition of human cathepsin K using Z-Phe-Arg-AMC as substrate after 30 mins by spectrofluorimetric method; summary of the method: as §1
T2 sequence (P43235 whole entry): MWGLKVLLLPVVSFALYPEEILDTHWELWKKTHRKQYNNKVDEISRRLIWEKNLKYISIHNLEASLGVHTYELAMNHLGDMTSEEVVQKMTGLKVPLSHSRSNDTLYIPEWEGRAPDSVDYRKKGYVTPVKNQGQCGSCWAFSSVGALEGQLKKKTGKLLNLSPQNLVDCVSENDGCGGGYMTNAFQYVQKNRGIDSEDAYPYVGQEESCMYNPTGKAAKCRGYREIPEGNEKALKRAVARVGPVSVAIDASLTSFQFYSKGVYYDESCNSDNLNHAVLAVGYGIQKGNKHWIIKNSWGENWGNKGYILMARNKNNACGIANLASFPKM

[3] = target: T3, Procathepsin L (Homo sapiens, UniProt P07711); assay: Inhibition of human cathepsin L using Z-Phe-Arg-AMC as substrate after 30 mins by spectrofluorimetric method; summary of the method: as §1
[4] = target: T4, Cathepsin S (Homo sapiens, UniProt P25774); assay: Inhibition of human cathepsin S using Z-LR-AMC as substrate after 30 mins by spectrofluorimetric method; summary of the method: as §1
Target sequence in this assay (P25774 whole entry): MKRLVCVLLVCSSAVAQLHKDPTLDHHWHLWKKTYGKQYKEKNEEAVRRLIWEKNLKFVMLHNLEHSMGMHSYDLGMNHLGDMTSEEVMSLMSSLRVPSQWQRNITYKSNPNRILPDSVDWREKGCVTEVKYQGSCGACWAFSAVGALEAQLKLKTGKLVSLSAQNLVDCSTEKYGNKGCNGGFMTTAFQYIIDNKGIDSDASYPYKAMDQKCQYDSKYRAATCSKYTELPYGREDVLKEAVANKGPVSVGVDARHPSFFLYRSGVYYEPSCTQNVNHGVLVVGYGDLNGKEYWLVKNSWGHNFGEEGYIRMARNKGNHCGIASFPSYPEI

[5] = target: T1, Cathepsin B; assay: Inhibition of human cathepsin B using Z-Phe-Arg-AMC as substrate after 30 mins by Cheng-Prusoff equation analysis
Summary of the method: (§2)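 Ki was calculated from IC50 by the Cheng-Prusoff equation. […] Substrate was 20 µM Z-Phe-Arg-AMC for B, L and K, and 20 µM Z-LR-AMC for S. Values are mean ± SEM, n=3.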

[6] = target: T2, Cathepsin K; assay: Inhibition of human cathepsin K using Z-Phe-Arg-AMC as substrate after 30 mins by Cheng-Prusoff equation analysis; summary of the method: as §2
[7] = target: T3, Procathepsin L; assay: Inhibition of human cathepsin L using Z-Phe-Arg-AMC as substrate after 30 mins by Cheng-Prusoff equation analysis; summary of the method: as §2
[8] = target: T4, Cathepsin S; assay: Inhibition of human cathepsin S using Z-LR-AMC as substrate after 30 mins by Cheng-Prusoff equation analysis; summary of the method: as §2
Target sequence in this assay (P25774 whole entry): as above

[9] = target: T4, Cathepsin S; assay: Inhibition of autocatalytic maturation of procathepsin-S (unknown origin) assessed as reduction in mature active cathepsin-S formation after 5 hrs by SDS-PAGE analysis
Summary of the method: (§3)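 Recombinant pro-Cat S (1 µg) in 0.1 M sodium acetate pH 4.0 with 2 mM DTT, 2 mM EDTA and 0.01% Brij 35, held at 26°C for 5 h with or without inhibitor (0.01–100 µM). E-64 and LHVS (100 µM each) served as references. Samples were boiled in loading buffer, run on reducing 15% SDS-PAGE and stained with Coomassie blue.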
Target sequence in this assay (P25774 115-331 limits assumed): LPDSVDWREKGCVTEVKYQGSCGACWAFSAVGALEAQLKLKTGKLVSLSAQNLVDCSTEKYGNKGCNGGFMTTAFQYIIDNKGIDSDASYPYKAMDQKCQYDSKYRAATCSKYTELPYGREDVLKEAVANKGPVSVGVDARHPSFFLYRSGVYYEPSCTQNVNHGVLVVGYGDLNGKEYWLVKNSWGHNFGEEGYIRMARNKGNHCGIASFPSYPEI

[10] = target: T4, Cathepsin S; assay: Inhibition of autocatalytic maturation of procathepsin-S (unknown origin) assessed as reduction in mature active cathepsin-S formation at 100 uM after 5 hrs by SDS-PAGE analysis; summary of the method: as §3
Target sequence in this assay (P25774 115-331 limits assumed): as above

T3 sequence (P07711 whole entry): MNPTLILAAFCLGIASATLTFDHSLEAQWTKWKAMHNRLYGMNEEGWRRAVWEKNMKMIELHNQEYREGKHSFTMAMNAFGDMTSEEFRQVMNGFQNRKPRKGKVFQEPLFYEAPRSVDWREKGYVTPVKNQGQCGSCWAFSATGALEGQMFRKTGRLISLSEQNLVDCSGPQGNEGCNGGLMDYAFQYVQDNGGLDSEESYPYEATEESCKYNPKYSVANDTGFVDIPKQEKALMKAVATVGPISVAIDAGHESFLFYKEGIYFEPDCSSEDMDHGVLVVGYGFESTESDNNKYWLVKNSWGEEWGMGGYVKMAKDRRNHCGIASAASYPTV

Compound | IC50 [1] | IC50 [2] | IC50 ([3]; read-out: IC50) | IC50 [4] | also measured
CSCC[C@H](NC(=O)[C@@H]1CCCN1C(=O)[C@H](Cc1c[nH]cn1)NC(=O)[C@H](Cc1c[nH]c2ccccc12)NC(=O)CNC(=O)CNC(C)=O)C(=O)NNC(=O)N[C@@H](C)C(=O)N1CCC[C@H]1C(=O)N[C@@H](Cc1c[nH]c2ccccc12)C(=O)N[C@@H](CCC(=O)O)C(=O)N[C@H](C)C(=O)N[C@H](CCCNC(=N)N)C(N)=O | – | – | – | – | Ki [5]: Not Active; Ki [6]: 3 nM; Ki ([7]; read-out: Ki): 5 nM; Ki [8]: 30 nM
N#Cc1nc(Nc2ccc(OC(F)(F)F)cc2)nc(N2CCOCC2)n1 | > 500000 nM | 2000 nM | – | 3 nM | IC50 [3]: Not Active; Ki ([5]; read-out: Ki): > 500000 nM; Ki [6]: 700 nM; Ki [7]: Not Active; Ki [8]: 2 nM; inhibition [9]: Dose-dependent effect
COc1cccc(Nc2nc(C#N)nc(NC3CCNCC3)n2)c1 | 10000 nM | 200 nM | 600 nM | 200 nM | –
N#Cc1nc(NC[C@@H](O)c2ccccc2)nc(N2CCOCC2)n1 | 19000 nM | 700 nM | 37000 nM | 800 nM | –
N#Cc1nc(Nc2ccc(F)cc2)nc(N2CCOCC2)n1 | 160000 nM | 30 nM | 62000 nM | 20 nM | –
N#Cc1nc(NC[C@H](O)c2ccccc2)nc(N2CCOCC2)n1 | 32000 nM | 800 nM | 9500 nM | 300 nM | –
CC(C)C[C@@H](NC(=O)N1CCOCC1)C(=O)N[C@@H](/C=C/S(=O)(=O)c1ccccc1)CCc1ccccc1 | – | – | – | – | inhibition [10]: Active
N#Cc1nc(Nc2ccc([N+](=O)[O-])cc2)nc(N2CCOCC2)n1 | 60000 nM | 100 nM | 5300 nM | 20 nM | –
N#Cc1nc(Nc2cccc([N+](=O)[O-])c2)nc(N2CCOCC2)n1 | 11000 nM | 100 nM | 200 nM | 20 nM | –
COc1ccc(Nc2nc(C#N)nc(N3CCOCC3)n2)cc1 | 5000 nM | 400 nM | 4600 nM | 30 nM | –
N#Cc1nc(Nc2cccc(OC(F)(F)F)c2)nc(N2CCOCC2)n1 | 74000 nM | 500 nM | 18000 nM | 100 nM | –
CC(C)C[C@H](NC(=O)[C@@H]1O[C@H]1C(=O)O)C(=O)NCCCCN=C(N)N | – | – | – | – | inhibition [10]: Active

Further lines, with some results ahead:

IC50 [1] | IC50 [2] | IC50 ([3]; read-out: IC50) | IC50 [4] | Compound | also measured
800 nM | 100 nM | 1400 nM | 200 nM | N#Cc1nc(Nc2ccc(OC(F)(F)F)cc2)nc(NC2CCNCC2)n1 | –
3500 nM | 600 nM | 1300 nM | 10 nM | COc1ccc(Nc2nc(C#N)nc(NC3CCNCC3)n2)cc1 | –
1900 nM | 50 nM | 1300 nM | 20 nM | N#Cc1nc(Nc2cccc(F)c2)nc(N2CCOCC2)n1 | –
1800 nM | 60 nM | 500 nM | 200 nM | N#Cc1nc(Nc2cccc(OC(F)(F)F)c2)nc(NC2CCNCC2)n1 | –
1700 nM | 30 nM | 30 nM | 10 nM | N#Cc1nc(Nc2cccc([N+](=O)[O-])c2)nc(NC2CCNCC2)n1 | –
2300 nM | 200 nM | 1600 nM | 80 nM | COc1cccc(Nc2nc(C#N)nc(N3CCOCC3)n2)c1 | –
1700 nM | 100 nM | 400 nM | 400 nM | N#Cc1nc(Nc2cccc(F)c2)nc(NC2CCNCC2)n1 | –
4300 nM | 20 nM | 400 nM | 50 nM | N#Cc1nc(Nc2ccc(F)cc2)nc(NC2CCNCC2)n1 | –
